Pyk2 oligo antag – blocks oligomerization of human Pyk2 in cells; Q14289; Q293 cells, Pyk2 FERM NanoBiT luminescence; active compounds read low; AID 1347419; 99,000 tested, 0.83% active; z-score (the deposit names both 25 µM and 10 µM);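 active = Z-score of -3 or lower, scaled per plate to the spread of control and sample wells; inactive = z-score above -3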;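 also: negative z-score means lost luminescence so less FERM oligomerization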
Target sequence (Q14289 whole entry, looked up): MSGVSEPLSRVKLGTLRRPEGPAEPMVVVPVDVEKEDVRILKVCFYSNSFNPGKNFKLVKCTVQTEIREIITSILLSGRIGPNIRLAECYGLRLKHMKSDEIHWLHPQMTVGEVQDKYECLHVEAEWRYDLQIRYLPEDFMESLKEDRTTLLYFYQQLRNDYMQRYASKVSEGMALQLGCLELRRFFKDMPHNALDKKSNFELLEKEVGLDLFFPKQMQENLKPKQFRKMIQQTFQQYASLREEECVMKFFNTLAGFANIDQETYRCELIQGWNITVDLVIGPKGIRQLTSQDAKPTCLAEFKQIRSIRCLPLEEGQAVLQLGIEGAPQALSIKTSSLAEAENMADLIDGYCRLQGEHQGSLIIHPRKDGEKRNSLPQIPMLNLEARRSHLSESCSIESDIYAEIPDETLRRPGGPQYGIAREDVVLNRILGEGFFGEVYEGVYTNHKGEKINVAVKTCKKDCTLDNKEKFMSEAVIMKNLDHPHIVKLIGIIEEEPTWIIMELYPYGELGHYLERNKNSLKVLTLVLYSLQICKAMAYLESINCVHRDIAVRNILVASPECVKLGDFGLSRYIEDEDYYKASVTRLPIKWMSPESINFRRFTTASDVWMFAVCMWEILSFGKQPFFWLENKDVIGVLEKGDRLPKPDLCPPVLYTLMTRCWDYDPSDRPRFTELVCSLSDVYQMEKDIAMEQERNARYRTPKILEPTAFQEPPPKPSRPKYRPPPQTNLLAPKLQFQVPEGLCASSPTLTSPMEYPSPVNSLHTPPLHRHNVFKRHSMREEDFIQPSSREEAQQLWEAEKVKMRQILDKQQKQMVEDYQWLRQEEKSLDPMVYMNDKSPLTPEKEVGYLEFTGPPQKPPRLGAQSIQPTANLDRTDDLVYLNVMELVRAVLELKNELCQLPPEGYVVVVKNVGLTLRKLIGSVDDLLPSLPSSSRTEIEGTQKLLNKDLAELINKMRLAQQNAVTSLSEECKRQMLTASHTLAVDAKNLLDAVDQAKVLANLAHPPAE
PostGolgi ctrl – inhibits growth of the yeast control strain; inhibition, % at 10 µM; efflux-deficient yeast background strain, growth absorbance A615, 16 h; 98,000 tested, 5% active; AID 738
FAK blocker – blocks human focal adhesion kinase activity. biochemical FAK kinase activity assay. AID 727. inhibition, %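 (tested at 7 µM)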. 97,000 tested, 0.84% active. Q05397; in the data active = inhibition above about 19%;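 also: 0% = DMSO and 100% = reference compound high control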
Calb biofilm kill – kills Candida albicans biofilms; C. albicans biofilm + clotrimazole, Alamar Blue; inhibition, % at 6 µM; 85,000 tested, 0.14% active; AID 834;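 active = inhibition above 20%; inactive = inhibition below 20%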;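 also: preformed 24 hr biofilms exposed to compound for 48 hr; 0% = biofilm without compound and 100% = blank killed by clotrimazole plus chlorhexidine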
PostGolgi yeast – growth inhibition of a yeast mutant, post-Golgi transport screen; post-Golgi transport phenotypic cell assay; inhibition, % at 10 µM; 98,000 tested, 0.9% active; AID 739;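 also: yeast cells grown in 1536-well plates; yeast grown about 18 h at 30C before absorbance read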
Ecoli tolC – growth inhibitors of E. coli BW25113 tolC mutant; OD615; growth inhibition, % at 10 µM (by protocol); 65,000 tested, 2.2% active; AID 573;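 active = growth inhibition at or above a cutoff equal to the mean over every tested compound plus 3 SD, cut at about 60% in these data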;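 also: growth measured after 20 h incubation at 37 °C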
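Test system: tolC-deleted E. coli BW25113; medium: LB with kanamycin 50 µg/mL; compound: single-point testing at 10 µM; incubation: 20 h compound exposure of bacteria at 37 °C; signal: OD at 615 nm; evaluation: growth inhibition in percent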
* marks the source's active call; other numbers are inactive results; nt = no result given. Most compounds without a hit are left out; they make up all but 6.9% or so of the library. Rule as the data show it, unless noted: active = inhibition above about 30%; inactive = the rest.

SMILES	Pyk2 oligo antag	PostGolgi ctrl	FAK blocker	Calb biofilm kill	PostGolgi yeast	Ecoli tolC
CCCCSc1nc(N)c(C#N)c(-c2cccs2)c1C#N	-3.8*	10	8	6	11	5
Cn1c(/C(C#N)=C(\O)CN2CCN(Cc3ccccc3)CC2)nc2ccccc21	1.2	14	-5	5	-3	17
C1CCC2(CC1)OCC1(CO2)COC2(CCCCC2)OC1	-0.34	13	-1	9	-22	-5
COc1ccc(OC)c(-c2cc(C3CCN(c4cc(Cl)nc(N)n4)CC3)[nH]n2)c1	-2.1	34*	-2	nt	-4	nt
O=[N+]([O-])c1cccnc1N1CCCCC1	0.92	-7	-2	nt	-5	nt
CCOC(=O)Nc1nc(-c2ccccc2)c(C(=O)c2ccc(Cl)cc2)s1	-3.4*	27	1	nt	9	nt
Oc1ccccc1-c1nc(N2CCN(Cc3ccccc3)CC2)c2ccccc2n1	-0.93	42*	0	0	-5	14
N#CCCn1c(SCC(=O)NCc2ccco2)nc2ccccc21	-0.66	5	-1	-6	-9	nt
Cc1ccc(C)c2c1[nH]c1ccc([N+](=O)[O-])cc12	-0.67	54*	2	5	9	nt
CSCCC(NC(=O)CCN1C(=O)c2ccccc2C1=O)C(=O)O (centres undefined)	-0.07	-2	1	1	4	-11
CCCC(=O)Nc1nc2ccc(S(=O)(=O)N3CCCCC3)cc2s1	nt	3	-2	9	7	1
Fc1ccc(-n2cnnn2)c(F)c1	-0.1	3	6	3	6	-17
Cc1occc1-c1nnc(SCc2cc(=O)n3cc(Br)ccc3n2)n1C	nt	-8	-2	4	-5	-10
CC(=O)c1cc(C#N)c(Oc2ccc(F)cc2)nc1C	0.38	12	1	nt	4	nt
COc1cc(/C=N/NC(=O)c2cnn3c(C)cc(-c4ccccc4)nc23)ccc1O	-1.4	34*	0	nt	-1	nt
O=[N+]([O-])c1ccc(NC(=S)NCCc2ccc(Cl)cc2)cc1	-1.5	92*	-2	nt	106*	nt
COc1ccc(C(=S)N(C)C)cc1OC	-0.3	-1	-1	nt	-1	-13
Cn1c(=O)c2c(nc(CN3CCc4ccccc4C3)n2Cc2cccc(Cl)c2)n(C)c1=O	nt	33*	nt	-2	5	32
O=C(O)CCS(=O)(=O)c1nc(-c2cccs2)cc(C(F)(F)F)n1	0.55	16	2	1	4	nt
O=C(NCCCc1ccccc1)c1cnc2n(c1=O)CCS2	0.54	16	-1	1	-6	-9
CCNC(=O)C(C)Sc1ccc(Cl)cc1 (centres undefined)	-0.25	5	-1	5	5	-13
O=C(Oc1ccc(/C=N/O)cc1)c1ccccc1	1.7	31*	-2	2	12	9
COc1ccc(C(=O)C(OC(=O)c2ccc(C)c(NC(C)=O)c2)c2ccccc2)cc1 (centres undefined)	-1.4	11	1	nt	-3	nt
CCOC(=O)C1CCN(S(=O)(=O)c2cccc(-c3cn4cc(Cl)ccc4n3)c2)CC1	0.91	7	-1	3	-4	nt
CN(C)c1ccc(O)c2c1CC1CC3[C@@H](N(C)C)C(=O)C(C(N)=O)=C(O)[C@]3(O)C(=O)C1=C2O (some centres undefined)	nt	nt	nt	25*	nt	5
SMILES	Pyk2 oligo antag	PostGolgi ctrl	FAK blocker	Calb biofilm kill	PostGolgi yeast	Ecoli tolC
Cc1cc(C(=O)CSc2nc3ccccc3o2)c(C)n1CC1CCCO1 (centres undefined)	0.31	8	0	6	-4	nt
CCOC(=O)c1c(C)sc2c1N(C(=O)CN(CC)CC)c1cc(Cl)ccc1S2	-0.46	5	-2	6	0	nt
CC(=O)N=c1c(C#N)cc2c(=O)n3cccc(C)c3nc2n1CC(C)C	nt	nt	nt	nt	nt	9
Clc1cccc(CSc2nnc(-c3ccccn3)n2Cc2ccco2)c1	-0.84	20	2	8	0	100*
COC(=O)c1c(NC(=O)C2CC2)sc2c1CCCC2	nt	35*	4	17	-7	40
O=C(N/N=C/C=C/c1ccccc1)c1cccc(Br)c1	0.07	6	-1	8	1	nt
CC(C)CC(=O)O/N=C1\C(=O)N(Cc2ccc(Cl)cc2)c2ccc([N+](=O)[O-])cc21	nt	33*	2	nt	8	nt
Cc1cc(=O)[nH]c(SCc2nnc(-c3ccccc3)o2)n1	-0.42	5	0	5	4	nt
Cc1ccc(OC(=O)c2cccc(C(=O)Oc3ccc(C)cc3)n2)cc1	0.82	2	3	0	6	nt
CCn1cnc2c1c(=O)n(Cc1csc(-c3ccccc3)n1)c(=O)n2Cc1ccccc1	-1.6	48*	0	-8	-2	32
CCOc1ccc(NC(=O)CCN2CCN(c3ccccc3)CC2)cc1	-0.14	1	4	2	7	-6
CSc1nc(-c2ccccc2)nc(N2CCN(C)CC2)c1C(C)=O	-0.29	5	13	7	-23	0
Cc1cc(C)c(C#N)c(N2CCN(CCOc3ccc(Cl)cc3)CC2)n1	-1.6	32*	4	-4	2	100*
CCCn1cc(SCC(=O)NCc2ccc3c(c2)OCO3)c2ccccc21	nt	16	-6	2	2	nt
O=c1c2ccccc2nc(SCc2nnc(-c3ccccc3Br)o2)n1-c1ccccc1	-2.1	39*	-1	7	-1	24
Cc1ccc(CSc2nnc(-c3ccccc3N)c(=O)[nH]2)cc1	0.01	15	-2	2	1	nt
CCCSc1nc2c(cnn2-c2ccc(F)cc2)c(=O)[nH]1	nt	23	3	nt	-1	11
CC(=O)c1cn(CC(=O)Nc2ccccc2C)c2ccccc12	1.7	3	-4	4	0	nt
CCn1c(SCC(=O)NCCc2ccccc2)nnc1-c1cccs1	-0.03	9	9	3	8	-16
COc1cccc(-c2csc(N3CCN(C(=O)C4CCCCC4)CC3)n2)c1	1.6	38*	nt	8	-3	69*
CCOc1cnc(-c2ccc(OC)cc2)o1	-0.22	13	0	nt	31*	nt
Cc1cc(NC(=O)NC(=O)c2cccc(OC(F)(F)C(F)F)c2)n[nH]1	-1.8	33*	3	5	-11	-10
Cc1scc(C(=O)Nn2cnnc2)c1-c1ccccc1	0.14	33*	0	8	-10	5
COc1ccc(CC(C)N2CCN(c3ccccc3OC)CC2)cc1OC (centres undefined)	-0.3	7	nt	1	13	-6
N#Cc1c(/N=C/c2ccccc2)oc(-c2ccccc2)c1-c1ccccc1	-0.22	nt	-2	8	nt	nt
C=CCN(c1ccc(C(=O)NC(C)C)cc1)S(C)(=O)=O	1.6	-1	-1	-2	15	nt
Cn1c(NCc2cccc(Br)c2)nc2ccccc21	-0.02	12	-4	3	4	25
